According to ChEMBL document CHEMBL3244396, “Synthesis and antileukemic activity of 5-substituted 2,3-dihydro-6,7-bis(hydroxymethyl)-1H-pyrrolizine diesters” (J Med Chem, 1977):

Key:
P388 [1] = test: Antitumor activity against mouse P388 cells allografted in male CDF1 mouse assessed as change in body weight at 50 mg/kg, ip administered daily for 9 days as saline with Tween-80 solution starting 24 hrs after tumor inoculation; type: functional; conditions: route intraperitoneal
Outline: (§1)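 Ascitic fluid carrying P388 cells was inoculated ip. Compound was given ip in nine daily doses, starting 24 h after inoculation, in Klucel (hydroxypropylcellulose) suspension or in saline with Tween-80. Body-weight difference (treated minus control) was recorded on day 5. Survival was scored as %T/C of median survival time, and 30-day survival counted as cure.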

P388 [2] = test: Antitumor activity against mouse P388 cells allografted in male CDF1 mouse assessed as change in body weight at 100 mg/kg, ip administered daily for 9 days as saline with Tween-80 solution starting 24 hrs after tumor inoculation; type: functional; conditions: route intraperitoneal; outline: as §1
P388 [3] = test: Antitumor activity against mouse P388 cells allografted in female CDF1 mouse assessed as disease cures by measuring 30-days host survival at 400 mg/kg, ip administered daily for 9 days as saline with Tween-80 solution starting 24 hrs after tumor inoculation relative to control; type: functional; conditions: route intraperitoneal
Outline: (§2)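 P388 ascitic cell inoculum given ip to CDF1 mice of the sex in each line. Nine daily ip doses in saline with Tween-80 as vehicle, starting 24 h after inoculation. Median survival time expressed as %T/C (>125 significant); "cure" defined as 30-day survival.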

P388 [4] = test: Antitumor activity against mouse P388 cells allografted in male CDF1 mouse assessed as change in body weight at 25 mg/kg, ip administered daily for 9 days as saline with Tween-80 solution starting 24 hrs after tumor inoculation; type: functional; conditions: route intraperitoneal; outline: as §1
P388 [5] = test: Antitumor activity against mouse P388 cells allografted in female CDF1 mouse assessed as disease cures by measuring 30-days host survival at 200 mg/kg, ip administered daily for 9 days as saline with Tween-80 solution starting 24 hrs after tumor inoculation relative to control; type: functional; conditions: route intraperitoneal; outline: as §2
Mus musculus [6] = test: Toxicity in female CDF1 mouse allografted with mouse P388 cells assessed as animal survival at 50 mg/kg, ip administered daily for 9 days as saline with Tween-80 solution starting 24 hrs after tumor inoculation; type: organism-based; design: dose 50 mg/kg, route intraperitoneal; conditions: in vivo
Outline: (§3)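 P-388 leukemia ascitic fluid implanted ip. Compound dosed ip in saline with Tween-80 vehicle, once daily for nine doses from 24 h after tumor inoculation. Acute toxicity scored as toxicity-day survivors per group. Survival was followed up to 30 days, with 30-day survival counted as "cure". Follows NCI screening protocols.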

Mus musculus [7] = test: Toxicity in female CDF1 mouse allografted with mouse P388 cells assessed as animal survival at 100 mg/kg, ip administered daily for 9 days as saline with Tween-80 solution starting 24 hrs after tumor inoculation; type: organism-based; design: dose 100 mg/kg, route intraperitoneal; conditions: in vivo; outline: as §3
P388 [8] = test: Antitumor activity against mouse P388 cells allografted in female CDF1 mouse assessed as change in body weight at 25 mg/kg, ip administered daily for 9 days as saline with Tween-80 solution starting 24 hrs after tumor inoculation; type: functional; conditions: route intraperitoneal; outline: as §1
Mus musculus [9] = test: Toxicity in male CDF1 mouse allografted with mouse P388 cells assessed as animal survival at 100 mg/kg, ip administered daily for 9 days as saline with Tween-80 solution starting 24 hrs after tumor inoculation; type: organism-based; design: dose 100 mg/kg, route intraperitoneal; conditions: in vivo; outline: as §3
P388 [10] = test: Antitumor activity against mouse P388 cells allografted in female CDF1 mouse assessed as disease cures by measuring 30-days host survival at 50 mg/kg, ip administered daily for 9 days as saline with Tween-80 solution starting 24 hrs after tumor inoculation relative to control; type: functional; conditions: route intraperitoneal; outline: as §2
Mus musculus [11] = test: Toxicity in male CDF1 mouse allografted with mouse P388 cells assessed as animal survival at 50 mg/kg, ip administered daily for 9 days as saline with Tween-80 solution starting 24 hrs after tumor inoculation; type: organism-based; design: dose 50 mg/kg, route intraperitoneal; conditions: in vivo; outline: as §3
P388 [12] = test: Antitumor activity against mouse P388 cells allografted in female CDF1 mouse assessed as change in body weight at 400 mg/kg, ip administered daily for 9 days as saline with Tween-80 solution starting 24 hrs after tumor inoculation; type: functional; conditions: route intraperitoneal; outline: as §1
P388 [13] = test: Antitumor activity against mouse P388 cells allografted in male CDF1 mouse assessed as disease cures by measuring 30-days host survival at 100 mg/kg, ip administered daily for 9 days as saline with Tween-80 solution starting 24 hrs after tumor inoculation relative to control; type: functional; conditions: route intraperitoneal; outline: as §2
Mus musculus [14] = test: Toxicity in female CDF1 mouse allografted with mouse P388 cells assessed as animal survival at 200 mg/kg, ip administered daily for 9 days as saline with Tween-80 solution starting 24 hrs after tumor inoculation; type: organism-based; design: dose 200 mg/kg, route intraperitoneal; conditions: in vivo; outline: as §3
P388 [15] = test: Antitumor activity against mouse P388 cells allografted in female CDF1 mouse assessed as disease cures by measuring 30-days host survival at 25 mg/kg, ip administered daily for 9 days as saline with Tween-80 solution starting 24 hrs after tumor inoculation relative to control; type: functional; conditions: route intraperitoneal; outline: as §2
Mus musculus [16] = test: Toxicity in female CDF1 mouse allografted with mouse P388 cells assessed as animal survival at 25 mg/kg, ip administered daily for 9 days as saline with Tween-80 solution starting 24 hrs after tumor inoculation; type: organism-based; design: dose 25 mg/kg, route intraperitoneal; conditions: in vivo; outline: as §3
P388 [17] = test: Antitumor activity against mouse P388 cells allografted in female CDF1 mouse assessed as change in body weight at 200 mg/kg, ip administered daily for 9 days as saline with Tween-80 solution starting 24 hrs after tumor inoculation; type: functional; conditions: route intraperitoneal; outline: as §1
P388 [18] = test: Antitumor activity against mouse P388 cells allografted in female CDF1 mouse assessed as change in body weight at 50 mg/kg, ip administered daily for 9 days as saline with Tween-80 solution starting 24 hrs after tumor inoculation; type: functional; conditions: route intraperitoneal; outline: as §1
P388 [19] = test: Antitumor activity against mouse P388 cells allografted in female CDF1 mouse assessed as change in body weight at 100 mg/kg, ip administered daily for 9 days as saline with Tween-80 solution starting 24 hrs after tumor inoculation; type: functional; conditions: route intraperitoneal; outline: as §1
P388 [20] = test: Antitumor activity against mouse P388 cells allografted in female CDF1 mouse assessed as disease cures by measuring 30-days host survival at 100 mg/kg, ip administered daily for 9 days as saline with Tween-80 solution starting 24 hrs after tumor inoculation relative to control; type: functional; conditions: route intraperitoneal; outline: as §2
P388 [21] = test: Antitumor activity against mouse P388 cells allografted in male CDF1 mouse assessed as disease cures by measuring 30-days host survival at 25 mg/kg, ip administered daily for 9 days as saline with Tween-80 solution starting 24 hrs after tumor inoculation relative to control; type: functional; conditions: route intraperitoneal; outline: as §2
P388 [22] = test: Antitumor activity against mouse P388 cells allografted in male CDF1 mouse assessed as disease cures by measuring 30-days host survival at 50 mg/kg, ip administered daily for 9 days as saline with Tween-80 solution starting 24 hrs after tumor inoculation relative to control; type: functional; conditions: route intraperitoneal; outline: as §2

CCCCNC(=O)OCc1c(COC(=O)NCCCC)c(-c2ccc(Cl)c(Cl)c2)n2c1CCC2
Activity (P388 [1]): -1.1 g
Activity (P388 [2]): -0.4 g
T/C (P388 [3]): 84%
Activity (P388 [4]): -1.9 g
T/C (P388 [5]): 163%
Activity (Mus musculus [6]): Non-toxic
Activity (Mus musculus [7]): Non-toxic
Activity (P388 [8]): -1.2 g
Activity (Mus musculus [9]): Non-toxic
T/C (P388 [10]): 171%
Activity (Mus musculus [11]): Non-toxic
Activity (P388 [12]): -3.6 g
T/C (P388 [13]): 160%
Activity (Mus musculus [14]): Non-toxic
T/C (P388 [15]): 159%
Activity (Mus musculus [16]): Non-toxic
Activity (P388 [17]): -3.2 g
Activity (P388 [18]): -1.9 g
Activity (P388 [19]): -2 g
T/C (P388 [20]): 181%
T/C (P388 [21]): 138%
T/C (P388 [22]): 137%
